Assay [1] concerns the target T1, Adenosine receptor A1 (Homo sapiens, UniProt P30542).
T1 sequence (P30542 whole entry): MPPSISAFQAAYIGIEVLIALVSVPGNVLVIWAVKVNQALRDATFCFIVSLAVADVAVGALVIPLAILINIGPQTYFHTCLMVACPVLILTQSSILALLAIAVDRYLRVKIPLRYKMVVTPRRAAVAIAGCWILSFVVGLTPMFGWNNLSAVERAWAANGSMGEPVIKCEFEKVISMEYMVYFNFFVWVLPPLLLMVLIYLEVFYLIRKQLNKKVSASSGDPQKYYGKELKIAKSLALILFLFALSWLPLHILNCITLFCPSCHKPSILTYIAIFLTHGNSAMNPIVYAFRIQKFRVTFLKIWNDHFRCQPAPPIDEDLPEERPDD
The assay can be described thus: Displacement of [3H]CCPA from human adenosine A1 receptor expressed in CHO cells by Top Count analysis. It is filed as cell-based. A digest of the protocol: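 Tritiated-radioligand competition binding at hA1 receptor, 3 h at room temperature; nonspecific binding with 1 mM theophylline. Separation by GF/B glass-fibre filtration, filter radioactivity counted by scintillation (57% efficiency). Ki from competition curves by nonlinear curve fitting.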

The target of assay [2] is Adenosine receptor A2a (Homo sapiens, UniProt P29274). Briefly: Displacement of [3H]NECA from human adenosine A2A receptor expressed in CHO cells by Top Count analysis. It is filed as cell-based. On the technique in general: In a radioligand displacement assay an active substance lowers the binding of a labelled ligand.
Assay [3] deals with T2, Adenosine receptor A2b (Homo sapiens, UniProt P29275).
T2 sequence (P29275 whole entry): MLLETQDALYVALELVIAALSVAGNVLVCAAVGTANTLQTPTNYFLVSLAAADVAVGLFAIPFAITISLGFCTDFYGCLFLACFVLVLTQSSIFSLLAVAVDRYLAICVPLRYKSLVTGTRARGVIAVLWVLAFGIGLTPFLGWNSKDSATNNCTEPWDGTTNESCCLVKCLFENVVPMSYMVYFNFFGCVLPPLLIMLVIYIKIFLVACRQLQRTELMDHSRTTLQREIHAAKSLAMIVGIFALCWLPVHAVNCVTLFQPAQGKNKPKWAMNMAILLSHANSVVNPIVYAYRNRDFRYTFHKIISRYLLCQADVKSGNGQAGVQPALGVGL
The assay can be described thus: Antagonist activity at human adenosine A2B receptor expressed in CHO cells assessed as inhibition of NECA-induced adenylyl cyclase activity. The format is functional, cell-based. The method, boiled down:
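Membranes from CHO cells transfected with hA2B receptor incubated 20 min with 100 nM NECA, 150,000 cpm [α-32P]ATP and varying antagonist concentrations, in mixture lacking EGTA and NaCl. Ki derived from concentration-dependent inhibition of NECA-stimulated adenylyl cyclase activity; n = 3–6.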

The target of assay [4] is T3, Adenosine receptor A3 (Homo sapiens, UniProt P0DMS8).
T3 sequence (P0DMS8 whole entry): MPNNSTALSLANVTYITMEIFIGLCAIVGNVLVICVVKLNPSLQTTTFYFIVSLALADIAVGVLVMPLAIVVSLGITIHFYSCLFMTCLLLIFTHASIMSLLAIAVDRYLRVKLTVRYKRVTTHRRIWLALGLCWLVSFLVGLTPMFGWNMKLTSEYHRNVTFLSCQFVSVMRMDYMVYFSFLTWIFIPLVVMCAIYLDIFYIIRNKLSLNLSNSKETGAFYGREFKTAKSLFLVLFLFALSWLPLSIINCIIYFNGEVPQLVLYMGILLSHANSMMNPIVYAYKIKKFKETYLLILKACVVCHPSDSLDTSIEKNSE
The assay can be described thus: Displacement of [3H]HEMADO from human adenosine A3 receptor expressed in CHO cells by Top Count analysis. The format is cell-based. A digest of the protocol:
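Competition against [3H]HEMADO binding at hA3 receptor in CHO cells, 3 h at room temperature; nonspecific binding defined with 100 µM R-PIA.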

The target of assay [5] is Adenosine receptors; A1 & A3 (Homo sapiens) (UniProt P30542+P0DMS8). Briefly: Selectivity ratio of Ki for human adenosine A1 receptor to Ki for human adenosine A3 receptor.
For assay [6], the species on record is Homo sapiens. The assay can be described thus: Selectivity ratio of Ki for human adenosine A2A receptor to Ki for human adenosine A3 receptor.

Sequence of Adenosine receptor A2a (P29274 whole entry): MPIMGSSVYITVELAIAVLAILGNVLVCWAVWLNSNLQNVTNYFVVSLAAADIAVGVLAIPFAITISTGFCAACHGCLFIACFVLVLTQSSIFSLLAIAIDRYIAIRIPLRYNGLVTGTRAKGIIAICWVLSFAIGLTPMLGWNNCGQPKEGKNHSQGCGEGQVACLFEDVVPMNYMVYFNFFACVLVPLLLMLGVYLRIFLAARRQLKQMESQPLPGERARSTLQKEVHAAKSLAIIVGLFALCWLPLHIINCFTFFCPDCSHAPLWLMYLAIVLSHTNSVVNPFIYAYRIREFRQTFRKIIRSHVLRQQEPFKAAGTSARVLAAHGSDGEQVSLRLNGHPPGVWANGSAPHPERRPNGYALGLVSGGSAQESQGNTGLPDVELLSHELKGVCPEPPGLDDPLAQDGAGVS

What is called Ki is the equilibrium dissociation constant of an inhibitor or competing ligand from its target. `CCOC(=O)c1nc(N(C(=O)c2ccc(Br)cc2)C(=O)c2ccc(Br)cc2)nc2nn(C)cc12`: the Ki was greater than 100 µM in assay [1], greater than 100 µM in assay [2], greater than 20 µM in assay [3] and 2.9 µM in assay [4]. In addition, the Ratio Ki in assay [5] and in assay [6] was greater than 34 throughout.

With `CCOC(=O)c1nc(N)nc2nn(C(C)C)cc12`, the Ki in assay [1] is 0.9 µM; in assay [2] it was 2.6 µM; in assay [3], greater than 10 µM; in assay [4], 14 µM. For the same compound, the values for the Ratio Ki in assay [5] and in assay [6] were 0.06 and 0.18, respectively.

For the compound `CCOC(=O)c1nc(NC(=O)c2ccc(F)cc2)nc2nn(C(C)C)cc12`, the inhibition constant Ki in assay [1] was 2.8 µM; in assay [2], 2.8 µM; in assay [3], greater than 20 µM; in assay [4], 5.7 µM. The Ratio Ki in assay [5] and in assay [6] was 0.5 each time.

Consider `CCOC(=O)c1nc(NC(=O)Cc2ccccc2)nc2nn(C)cc12`, for which the Ki in assay [1] is 5.9 µM; in assay [2], 7.3 µM; in assay [3], greater than 20 µM; in assay [4], 14.6 µM. Further, the Ratio Ki was determined as 0.4 in assay [5] and 0.5 in assay [6].

The record behind these values is ChEMBL document CHEMBL3407439, “A facile and novel synthesis of N(2)-, C(6)-substituted pyrazolo[3,4-d]pyrimidine-4 carboxylate derivatives as adenosine receptor antagonists” (Eur J Med Chem, 2015).
